# Assay results from ChEMBL document CHEMBL4364282, “Engineered Substrate for Cyclooxygenase-2: A Pentapeptide Isoconformational to Arachidonic Acid for Managing Inflammation” (J Med Chem, 2019).
# Active and inactive are the calls of the source. The rule behind the calls is not given here. Peptide text beside a SMILES is read from it. * marks the point of attachment. Cbz = O=C(OCc1ccccc1)*; Boc = CC(C)(C)OC(=O)*
# B1: Prostaglandin G/H synthase 2 (Homo sapiens) (protein)
# chain: MLARALLLCAVLALSHTANPCCSHPCQNRGVCMSVGFDQYKCDCTRTGFYGENCSTPEFLTRIKLFLKPTPNTVHYILTHFKGFWNVVNNIPFLRNAIMSYVLTSRSHLIDSPPTYNADYGYKSWEAFSNLSYYTRALPPVPDDCPTPLGVKGKKQLPDSNEIVEKLLLRRKFIPDPQGSNMMFAFFAQHFTHQFFKTDHKRGPAFTNGLGHGVDLNHIYGETLARQRKLRLFKDGKMKYQIIDGEMYPPTVKDTQAEMIYPPQVPEHLRFAVGQEVFGLVPGLMMYATIWLREHNRVCDVLKQEHPEWGDEQLFQTSRLILIGETIKIVIEDYVQHLSGYHFKLKFDPELLFNKQFQYQNRIAAEFNTLYHWHPLLPDTFQIHDQKYNYQQFIYNNSILLEHGITQFVESFTRQIAGRVAGGRNVPPAVQKVSQASIDQSRQMKYQSFNEYRKRFMLKPYESFEELTGEKEMSAELEALYGDIDAVELYPALLVEKPRPDAIFGETMVEVGAPFSLKGLMGNVICSPAYWKPSTFGGEVGFQIINTASIQSLICNNVKGCPFTSFSVPDPELIKTVTINASSSRSGLDDINPTVLLKERSTEL
# Experiments:
# Rattus norvegicus [1] = assay: Analgesic activity in Wistar rat model of formalin-induced hyperalgesia assessed as reduction in number of formalin-evoked paw flinching during neurogenic phase at 10 mg/kg preincubated for 30 mins followed by formalin treatment and measured during first 5 mins post formalin injection relative to control; assay type: functional; parameters: scale not given: the % may be the effect or the level left
# Outline: (§1)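 Formalin paw test in male Wistar rats (250-300 g), 5 per group. Flinching was counted separately in the neurogenic and inflammatory phases. Modulator studies used pre-treatment with substance P, L-NAME or L-arginine (NO precursor) in three groups each. Data are mean±SEM (n=5), analysed by one-way ANOVA with Tukey's test (p<.05 vs control).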
# Rattus norvegicus [2] = assay: Analgesic activity in Wistar rat model of acetic-acid-induced writhing assessed as inhibition of writhing numbers at 5 to 10 mg/kg, ip preincubated for 30 mins followed by acetic acid induction and measured for 30 mins relative to control; assay type: functional; parameters: scale not given: the % may be the effect or the level left
# Outline: (§2)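 Male Wistar rats (250-300 g) in groups of 5. Writhing (abdominal contraction, trunk twisting, hind-leg extension) was induced by intraperitoneal acetic acid, and writhes were counted. Test doses were 5 and 10 mg/kg, with a vehicle control and indomethacin 10 mg/kg as reference. Data are mean±SEM (n=5), analysed by one-way ANOVA with Tukey's test (p<.05 vs control).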
# [3] = biological target: Prostaglandin G/H synthase 1 (Homo sapiens, UniProt P23219); assay: Inhibition of COX-1 in human whole blood assessed as reduction in calcium ionophore A23187-stimulated thromboxane B2 production by measuring thromboxane B2 level at 1 uM preincubated for 60 mins followed by calcium ionophore A23187 stimulation and measured after 30 mins by ELISA (reference value: 1.4 ng/mL); assay type: tissue-based; conditions: 0.5 h
# Chain of Prostaglandin G/H synthase 1 (Homo sapiens, UniProt P23219) (P23219 whole entry): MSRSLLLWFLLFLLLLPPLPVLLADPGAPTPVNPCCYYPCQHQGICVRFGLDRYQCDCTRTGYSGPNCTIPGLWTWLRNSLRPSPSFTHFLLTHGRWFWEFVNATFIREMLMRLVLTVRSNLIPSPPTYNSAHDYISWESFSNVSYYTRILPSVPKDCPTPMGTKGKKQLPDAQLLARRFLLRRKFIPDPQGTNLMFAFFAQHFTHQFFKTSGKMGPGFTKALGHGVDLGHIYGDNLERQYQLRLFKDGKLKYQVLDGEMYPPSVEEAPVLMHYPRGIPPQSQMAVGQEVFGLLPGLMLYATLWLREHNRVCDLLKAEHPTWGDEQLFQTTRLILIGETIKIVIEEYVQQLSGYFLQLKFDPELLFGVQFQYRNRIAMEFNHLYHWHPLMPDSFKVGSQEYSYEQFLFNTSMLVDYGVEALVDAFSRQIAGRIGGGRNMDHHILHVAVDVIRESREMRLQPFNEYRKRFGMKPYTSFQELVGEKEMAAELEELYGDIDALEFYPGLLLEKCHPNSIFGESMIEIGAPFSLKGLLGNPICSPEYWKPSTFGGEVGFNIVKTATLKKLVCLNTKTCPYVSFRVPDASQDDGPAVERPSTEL
# Outline: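 Human whole blood stimulated with calcium ionophore to drive COX-1, with thromboxane B2 formation measured. The test concentration was 1 μM, and indomethacin 1 μM served as reference.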
# Rattus norvegicus [4] = assay: Analgesic activity in Wistar rat model of formalin-induced hyperalgesia assessed as reduction in number of formalin-evoked paw flinching during inflammatory phase at 10 mg/kg preincubated for 30 mins followed by formalin treatment and measured after 15 to 30 mins relative to control; assay type: functional; parameters: scale not given: the % may be the effect or the level left; outline: as §1
# Rattus norvegicus [5] = assay: Analgesic activity in Wistar rat model of formalin-induced hyperalgesia assessed as reduction in number of formalin-evoked paw flinching during neurogenic phase at 10 mg/kg administered intraperitoneally 30 mins after substance P injection followed by formalin induction after 30 mins and measured during first 5 mins post formalin injection; assay type: functional, organism-based; outline: as §1
# Rattus norvegicus [6] = assay: Analgesic activity in Wistar rat model of formalin-induced hyperalgesia assessed as reduction in number of formalin-evoked paw flinching during neurogenic phase at 10 mg/kg administered intraperitoneally 30 mins after nitric oxide precursor L-arginine injection followed by formalin induction after 30 mins and measured during first 5 mins post formalin injection; assay type: functional, organism-based; outline: as §1
# Rattus norvegicus [7] = assay: Analgesic activity in Wistar rat model of formalin-induced hyperalgesia assessed as reduction in number of formalin-evoked paw flinching during inflammatory phase at 10 mg/kg administered intraperitoneally 30 mins after substance P injection followed by formalin induction after 30 mins and measured after 15 to 30 mins post formalin injection; assay type: functional, organism-based; outline: as §1
# Rattus norvegicus [8] = assay: Analgesic activity in Wistar rat model of formalin-induced hyperalgesia assessed as reduction in number of formalin-evoked paw flinching during inflammatory phase at 10 mg/kg administered intraperitoneally 30 mins after nitric oxide precursor L-arginine injection followed by formalin induction after 30 mins and measured after 15 to 30 mins post formalin injection; assay type: functional, organism-based; outline: as §1
# Rattus norvegicus [9] = assay: Analgesic activity in Wistar rat model of formalin-induced hyperalgesia assessed as reduction in number of formalin-evoked paw flinching during neurogenic phase at 10 mg/kg administered intraperitoneally 30 mins after NOS inhibitor L-NAME injection followed by formalin induction after 30 mins and measured during first 5 mins post formalin injection; assay type: functional, organism-based; outline: as §1
# Rattus norvegicus [10] = assay: Analgesic activity in Wistar rat model of formalin-induced hyperalgesia assessed as reduction in number of formalin-evoked paw flinching during inflammatory phase at 10 mg/kg administered intraperitoneally 30 mins after NOS inhibitor L-NAME injection followed by formalin induction after 30 mins and measured after 15 to 30 mins post formalin injection; assay type: functional, organism-based; outline: as §1
# Rattus norvegicus [11] = assay: Anti-inflammatory activity in Wistar rat assessed as inhibition of carrageenan-induced paw edema at 10 mg/kg, ip preincubated for 1 hr followed by carrageenan challenge and measured for 6 hrs; assay type: functional, organism-based
# Outline: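 Carrageenan-induced paw inflammation in male Wistar rats (250-300 g), three groups of 5 animals. Data are mean±SEM (n=5), analysed by one-way ANOVA with Tukey's multiple range test (p<.05 vs control).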
# [12] = Acute toxicity in Wistar rat assessed as induction of morphological lesions in myocardium at 2000 mg/kg, po measured after 14 days by histological analysis; assay type: organism-based; conditions: in vivo, 336 h
# Outline: (§3)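 Acute oral toxicity per OECD guideline: rats fasted 4 h, then vehicle or single dose of 50, 300 or 2000 mg kg^-1; three rats per group. Animals observed for 14 days; one animal from the high-dose group and one control then sacrificed for tissue histology examined for lesions. Male Wistar rats, 250-300 g.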
# [13] = Acute toxicity in Wistar rat assessed as induction of morphological lesions in kidney at 2000 mg/kg, po measured after 14 days by histological analysis; assay type: organism-based; conditions: in vivo, 336 h; outline: as §3
# [14] = Acute toxicity in Wistar rat assessed as induction of morphological lesions in liver at 2000 mg/kg, po measured after 14 days by histological analysis; assay type: organism-based; conditions: in vivo, 336 h; outline: as §3
# [15] = Drug metabolism in Wistar rat assessed as 2-((S)-2-((S)-1-(2-aminoacetyl)pyrrolidine-2-carboxamido)propanamido)acetic acid formation at 10 mg/kg, ip measured after 6 hrs by LC-MS analysis; assay type: ADME, organism-based; conditions: in vivo
# Outline: (§4)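 Blood serum was taken from treated rats at 30, 60, 90 and 120 min. Proteins were removed by centrifugation, and the supernatants were analysed by LC-MS with HRMS identification of peptide fragments. Breakdown was assessed up to 6 h.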
# [16] = Drug metabolism in Wistar rat assessed as (S)-1-(2-((S)-2-aminopropanamido)acetyl)pyrrolidine-2-carboxylic acid formation at 10 mg/kg, ip measured after 6 hrs by LC-MS analysis; assay type: ADME, organism-based; conditions: in vivo; outline: as §4
# [17] = Drug metabolism in Wistar rat assessed as (S)-2-((S)-1-(2-((S)-2-aminopropanamido)acetyl)pyrrolidine-2-carboxamido)propanoic acid formation at 10 mg/kg, ip measured after 6 hrs by LC-MS analysis; assay type: ADME, organism-based; conditions: in vivo; outline: as §4
# [18] = Drug metabolism in Wistar rat assessed as methyl 2-((S)-2-((S)-1-(2-aminoacetyl)pyrrolidine-2-carboxamido)propanamido)acetate formation at 10 mg/kg, ip measured after 6 hrs by LC-MS analysis; assay type: ADME, organism-based; conditions: in vivo; outline: as §4
# [19] = Drug metabolism in Wistar rat assessed as 2-((S)-2-((S)-1-(2-((S)-2-aminopropanamido)acetyl)pyrrolidine-2-carboxamido)propanamido)acetic acid formation at 10 mg/kg, ip measured after 6 hrs by LC-MS analysis; assay type: ADME, organism-based; conditions: in vivo; outline: as §4
# [20] = biological target: T1, Prostaglandin G/H synthase 2 (Homo sapiens, UniProt P35354); assay: Substrate activity at COX-2 (unknown origin) in DMSO-d6 assessed as chemical shift of NH protons of alanine residues by 1H NMR analysis; assay type: ADME
# T1 sequence (P35354 whole entry): B1 chain
# [21] = biological target: T1, Prostaglandin G/H synthase 2; assay: Substrate activity at COX-2 (unknown origin) in DMSO-d6 assessed as chemical shift of NH protons of glycine residues by 1H NMR analysis; assay type: ADME
# Rattus norvegicus [22] = assay: Analgesic activity in Wistar rat model of acetic-acid-induced writhing assessed as inhibition of writhing numbers at 10 mg/kg, ip preincubated for 30 mins followed by acetic acid induction and measured for 30 mins; assay type: functional, organism-based; outline: as §2
# [23] = biological target: T2, Prostaglandin G/H synthase 1 (Ovis aries, UniProt P05979); assay: Inhibition of ovine COX-1 assessed as reduction in prostaglandin production preincubated for 10 mins followed by arachidonic acid addition and measured after 2 mins by EIA method
# T2 sequence (P05979 whole entry): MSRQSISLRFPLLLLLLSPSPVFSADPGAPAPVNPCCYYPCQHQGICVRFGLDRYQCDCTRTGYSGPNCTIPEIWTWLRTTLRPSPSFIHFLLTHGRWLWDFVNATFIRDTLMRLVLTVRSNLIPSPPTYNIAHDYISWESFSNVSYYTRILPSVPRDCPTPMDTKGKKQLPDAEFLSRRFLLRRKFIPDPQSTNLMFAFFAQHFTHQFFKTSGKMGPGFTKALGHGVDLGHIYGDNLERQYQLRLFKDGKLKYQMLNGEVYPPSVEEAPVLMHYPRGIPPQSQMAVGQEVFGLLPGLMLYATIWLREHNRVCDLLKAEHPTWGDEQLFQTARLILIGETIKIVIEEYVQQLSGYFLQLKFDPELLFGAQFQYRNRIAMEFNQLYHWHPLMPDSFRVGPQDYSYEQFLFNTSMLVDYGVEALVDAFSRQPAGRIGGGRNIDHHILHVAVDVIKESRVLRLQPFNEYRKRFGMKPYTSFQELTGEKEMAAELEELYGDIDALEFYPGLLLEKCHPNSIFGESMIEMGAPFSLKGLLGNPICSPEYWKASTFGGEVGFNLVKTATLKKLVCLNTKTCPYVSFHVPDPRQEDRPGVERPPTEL
# [24] = substrate: CCCCC/C=C\C/C=C\C/C=C\C/C=C\CCCC(=O)O; assay: (§5) Substrate activity at COX-2 (unknown origin) in pH 7.5 HEPES buffer assessed as enzyme-mediated test compound metabolism by measuring Km by LC-MS analysis; assay type: ADME, Homo sapiens
# [25] = substrate: COC(=O)CNC(=O)[C@H](C)NC(=O)[C@@H]1CCCN1C(=O)CNC(=O)[C@H](C)N; assay: as §5; assay type: ADME, Homo sapiens
molecule,measurement,setting,value
COC(=O)CNC(=O)[C@H](C)NC(=O)[C@@H]1CCCN1C(=O)CNC(=O)[C@H](C)N (H-AGPAG-OMe),Activity,Rattus norvegicus [1],56%
same,Activity,Rattus norvegicus [2],80%
same,Activity,[3],1.2 ng/mL
same,Activity,Rattus norvegicus [4],80%
same,Activity,Rattus norvegicus [5],inactive
same,Activity,Rattus norvegicus [6],inactive
same,Activity,Rattus norvegicus [7],inactive
same,Activity,Rattus norvegicus [8],inactive
same,Activity,Rattus norvegicus [9],Active
same,Activity,Rattus norvegicus [10],Active
same,Activity,Rattus norvegicus [11],Active
same,Activity,[12],Non-Toxic
same,Activity,[13],Non-Toxic
same,Activity,[14],Non-Toxic
same,Drug metabolism,[15],Metabolite_Detected
same,Drug metabolism,[16],Metabolite_Detected
same,Drug metabolism,[17],Metabolite_Detected
same,Drug metabolism,[18],Metabolite_Detected
same,Drug metabolism,[19],Metabolite_Detected
same,Activity,[20],Active
same,Activity,[21],Active
COc1ccc2c(c1)c(CC(=O)O)c(C)n2C(=O)c1ccc(Cl)cc1 [INDOMETHACIN],Activity,Rattus norvegicus [1],inactive
same,Activity,Rattus norvegicus [22],Active
same,Activity,[3],0.7 ng/mL
same,Activity,Rattus norvegicus [4],Active
same,Activity,Rattus norvegicus [11],Active
COC(=O)CNC(=O)[C@H](Cc1ccccc1)NC(=O)[C@@H]1CCCN1C(=O)[C@H](Cc1ccccc1)NC(=O)[C@H](C)NC(=O)OCc1ccccc1 (Cbz-AFPFG-OMe),Activity,Rattus norvegicus [2],Active
same,IC50,[23],600 µM
COC(=O)[C@H](Cc1ccccc1)NC(=O)[C@@H]1CCCN1C(=O)CNC(=O)[C@H](CCSC)NC(=O)OCc1ccccc1 (Cbz-MGPF-OMe),Activity,Rattus norvegicus [2],Active
same,IC50,[23],0.5 µM
COC(=O)CNC(=O)[C@H](CCSC)NC(=O)[C@H](Cc1ccccc1)NC(=O)[C@@H]1CCCN1C(=O)OC(C)(C)C (Boc-PFMG-OMe),Activity,Rattus norvegicus [2],Active
same,IC50,[23],50 µM
COC(=O)CNC(=O)[C@H](C)NC(=O)[C@@H]1CCCN1C(=O)CNC(=O)[C@H](C)NC(=O)OCc1ccccc1 (Cbz-AGPAG-OMe),Activity,Rattus norvegicus [2],80%
B1,Km,[24],210 µM
same,kcat,[24],200 s⁻¹
same,kcat/Km,[24],950000 M⁻¹ s⁻¹
same,Km,[25],21 µM
same,kcat,[25],13.2 s⁻¹
same,kcat/Km,[25],630000 M⁻¹ s⁻¹
